Tested on: MS2 coat protein
Experiment: apparent Kd, MS2 coat protein; higher = weaker binding; RNA-MaP array; FMN 200 µM where present
Summary of the method: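 SNAP-549-labelled MS2 coat protein, doubled from 0.7 or 1.5 nM to 3 µM, was titrated over designs transcribed by stalled E. coli RNA polymerase on Illumina sequencing-chip clusters. Titrations were run without and then with constant ligand in 100 mM Tris-HCl pH 7.5, 80 mM KCl, 4 mM MgCl2, BSA, DTT, yeast tRNA and Tween-20. The apparent Kd is the median of filtered per-cluster fits to green signal normalised to red-channel RNA signal and control-cluster median Fmax.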

[1] = designed as: ON switch for flavin mononucleotide, no ligand
[2] = ligand present: flavin mononucleotide, designed as: ON switch for flavin mononucleotide
[3] = designed as: OFF switch for flavin mononucleotide, no ligand
[4] = ligand present: flavin mononucleotide, designed as: OFF switch for flavin mononucleotide

Sequence | apparent Kd [1] | apparent Kd [2] | apparent Kd [3] | apparent Kd [4]
AAAAAAAAAACUCAGGAUAUAGAUUGUAGAACAUGAGGAUCACCCAUGUAGUGAAAGAAGAGAGACUAGAAGGGAGUAAAAAAAAA | 85.7 nM | 74.7 nM | – | –
AAAAAAAAAAGUGAGGAUAUGGGAAAAUUAACAUGAGGAUCACCCAUGUGAUAAAAAAAAAAAAACCAGAAGGUACAAAAAAAAAA | 69.5 nM | 26.4 nM | – | –
AAAAAACAUGAGGAUCACCCAUGUAAGGAUAUCUAAAAUAAAAGAAAAAUAAAGAAAAGGAGAAGGUACAAGGA | – | – | 24.5 nM | 35.1 nM
AAAAAACAUGAGGAUCACCCAUGUCAGGAUAUCAUAAAAAAAAAAAAAAAAAAAAAAGUGAGAAGGGACAAAAA | – | – | 91.7 nM | 71.5 nM
AAAAAACAUGAGGAUCACCCAUGUCCUCGGACAUGAGGAUAUGUACAGACUUCGGUCUGUACAGAAGGCAUGUCAA | 658 nM | 585 nM | – | –
AAAAAACAUGAGGAUCACCCAUGUGAGGAUAUGAUGAAAGAUUGAAAAAGGUUGAAAGUCAGAAGGUAUGUGAA | – | – | 56.9 nM | 59.7 nM
AAAAAACAUGAGGAUCACCCAUGUGAGGAUAUGAUGCGAAUAAAGAAAGAAGAAAGCAUCAGAAGGCACACCUA | – | – | 50.1 nM | 83.9 nM
AAAAAACAUGAGGAUCACCCAUGUGAGGAUAUUGGUAUUCAGGGUAUAAUCUCAAUAGCGAGAAGGCGCAUAAA | – | – | 43.6 nM | 44.3 nM
AAAAACGGAGGAUAUACAAAUUAAGGAAGAAAACACGAAAAACAUGAGGAUCACCCAUGUAGAAGGCCGGAAAA | – | – | 22.6 nM | 28.2 nM
AAAAACGUAGGAUAUACAUGAAAAAAAAAAAAAAAAAAAAGACAUGAGGAUCACCCAUGUAGAAGGGCGAAAAA | – | – | 115 nM | 104 nM
AAAAAGCGAGGAUAUACAUGAGGAUCACCCAUGUCAAACGGUAAGACCGCAGGAAACAGUAGAAGGCGCAAAAA | – | – | 64.3 nM | 89.6 nM
AAAAAGGCAGGAUAUACAUGAGGAUCACCCAUGUGAAAAAAAAAAAAAAAAAAAAAGUGUAGAAGGGUCAAAAA | – | – | 56.9 nM | 46.7 nM
AAAAAGGCAGGAUAUACGAGUCAAAGAAAAGACAAAAGGAGACAUGAGGAUCACCCAUGUAGAAGGGCCAAAAA | – | – | 26.7 nM | 87.7 nM
AAAAAGGUAGGAUAUACGAAAAAAAAGGGUAGAAAAAAAACACAUGAGGAUCACCCAUGUAGAAGGACCAAAAA | – | – | 27.4 nM | 63 nM
AAAAAGUCAGGAUAUACAUGAGGAUCACCCAUGUAGCAUACGAAAAAGAGUGUGCAGUGUAGAAGGGACAAAAA | – | – | 27.1 nM | 25.7 nM
AAAAAGUCAGGAUAUCGGAAAAAAAAAAAAAAAAGGAGAAACGAGAAGGGACAUGAGGAUCACCCAUGUAAAAA | – | – | 51 nM | 46.7 nM
AAAAAGUCAGGAUAUGCGAAGGCGUCUGAUAGACGAGGCUAGCAGAAGGGACAUGAGGAUCACCCAUGUAAAAA | – | – | 31.9 nM | 45.2 nM
AAAAAGUCAGGAUAUGCGAAGGCGUCUGAUAGACGAGGCUAGCAGAAGGGACAUGAGGAUCACCCAUGUGGAAA | – | – | 79.4 nM | 135 nM
AAAAAGUGAUGGUAGGAUAUUGGAAAAGCCACAUGAGGAUCACCCAUGUCAAAAAACCUAAAAAACAAGAAGGGCUGUUAUAAAAA | 18.5 nM | 14.8 nM | – | –

Sequence | apparent Kd [1] | apparent Kd [2] | apparent Kd [3] | apparent Kd [4]
AAAACACAUGAGGAUCACCCAUGUAUCUGGACCAUAGGAUAUCCGCGCCCACUAGGGUGUGGAGAAGGGUGAGCCC | 204 nM | 245 nM | – | –
AAAACAUGAGGAUCACCCAUGUAAAGAUCUGUUAAUAGAAGUGAGGAUAUACUAAAUUUUAGGUAGUAGAAGGCACUGGGUACA | 23.4 nM | 27.4 nM | – | –
AAAACAUGAGGAUCACCCAUGUAAAGUUCGGUUAAUAGAGGUGAGGAUAUACUAAAUUUUGGGUGGUAGAAGGCACUGGGUACA | 122 nM | 105 nM | – | –
AAAACUGGAGGAUAUACAUGAGGAUCACCCAUGUGUGGGUAGGCUGUGUCGGCGUCAGGUAGAAGGCCACAAAA | – | – | 92.3 nM | 136 nM
AAAAGACAUGAGGAUCACCCAUGUCAGGAUAUCUAUAUUCAAGGGUCGGAGGGAAUACAGAGAAGGGAUGAGGG | – | – | 21.8 nM | 24.8 nM
AAAAGACAUGAGGAUCACCCAUGUGAAAACGUAGGAGGAUAUGUCGUGAAAAAAGACUUGACAGAAGGCCUGUGUC | 97.7 nM | 30.8 nM | – | –
AAAAGACAUGAGGAUCACCCAUGUGAAAACGUGCGAGGAUAUGUAUGGAAACCAUACUGUACAGAAGGCGUUUGUC | 31.2 nM | 31.6 nM | – | –
AAAAGCAACACAGGAUAUAUCACGGGUGAUUUGAUAGAAGGGUGAGCGAAAGAGAGCAACAUGAGGAUCACCCAUGUAUGUUUG | 304 nM | 184 nM | – | –
AAAAGGCAUCGUGACAUGAGGAUCACCCAUGUGAUUUGCUCACAGGAUAUCAUGCUCACGGAGCCUGAGAAGGGUGAAAGCUAA | 28.7 nM | 54.7 nM | – | –
AAAAGGUGAGGAUAUUCGGCGCCGGGAAGGUUGGUGCGGAUGAAGAAGGCACAUGAGGAUCACCCAUGUAAUAA | – | – | 63 nM | 49.1 nM
AAAAUCUAUUGAGGAUAUUCAUACACUGCAUACGGAGAAGGCAAACAAUCAUGAGGACAUGAGGAUCACCCAUGUUGUGACCAU | 17.6 nM | 15.3 nM | – | –
AAACAACAUGAGGAUCACCCAUGUAAGGAUAUGCGAGUUGGGUCAACGAAGGUUGAAGGCAGAAGGUAUAGGGU | – | – | 58.5 nM | 50.4 nM
AAACACGGACAUGAGGAUCACCCAUGUAAUAAUAACAUUGGGAGAAGGCCGAUUGCAAAGCAAUCGGAGGAUAUUCAUACCGUG | 279 nM | 447 nM | – | –
AAACACGGACAUGAGGAUCACCCAUGUGGCGAAAGCCUUGGGAGAAGGCAGUAUGCAAAGCAUUCUGAGGAUAUUCAUACCGUG | 926 nM | 68.9 nM | – | –
AAACACGGAGGAUAUACAGGUUCGGGAAACCGAACCGGCUGACAUGAGGAUCACCCAUGUAGAAGGCCGAAAUA | – | – | 19.3 nM | 45.8 nM
AAACAGUACGAGAAGGGCUACAUGAGGAUCACCCAUGUAGACGGUCGUGUGGCAGGAUAUCGAACACACCGAAAACGGUGCGUU | – | – | 5.32 nM | 7.09 nM
AAACAUGAGGAUCACCCAUGUAAACGAGAAGGGCGAGAGAGUAGAGGAUAGGAGAAAGAUGAGUCGCAGGAUAUCGACCUCAUA | 16 nM | 17 nM | – | –
AAACAUGUCCGAGGAUAUCUGAAAACAUUUUUAAGAGAAGGCGGACAUGAGGAUCACCCAUGUCUCUCCUCAUCAAAUCCAAAU | – | – | 17.5 nM | 73.2 nM
AAACAUGUCCGAGGAUAUCUGAGAUCACUUUCAAGAGAAGGCGGACAUGAGGAUCACCCAUGUCUCUCCUCAUCAACUCCAAAU | – | – | 8.01 nM | 41.9 nM

Sequence | apparent Kd [1] | apparent Kd [2] | apparent Kd [3] | apparent Kd [4]
AAACAUGUCCGAGGAUAUCUGGAAACAUUUCCAAGAGAAGGCGGACAUGAGGAUCACCCAUGUCUCUCCUCAUCAAAUCCAAGU | – | – | 24.6 nM | 287 nM
AAACAUGUCCGAGGAUAUCUGGAAACAUUUUCAAGAGAAGGCGGACAUGAGGAUCACCCAUGUCUCUCCUCAUCCAAUCCAAGU | – | – | 9.36 nM | 46.4 nM
AAACGUAGAGGAUAUACAUAAGUAUUACGAAAGUAAUACAAACAUGAGGAUCACCCAUGUAGAAGGCUACGAAA | – | – | 25.4 nM | 35.3 nM
AAACUCAGAGGAUAUACAUAACACAGACUCUUCAUGCGUUCACAUGAGGAUCACCCAUGUAGAAGGCUGACAAC | – | – | 23.2 nM | 85.1 nM
AAAGAACUAGGAUAUACAUGAGGAUCACCCAUGUGCAGCUUAACGGCUCACACCUUAUGUAGAAGGAGUGACCG | – | – | 16 nM | 19.3 nM
AAAGAGCGAGGAUAUGCGUGCCGGUGCGGCCAGCCGAUGUGACAUGAGGAUCACCCAUGUAGAAGGCGCAGAAA | – | – | 14.3 nM | 14.7 nM
AAAGAUCCUCAGAAGGGCUCGUCCUAUAAGAUAGCAGGAUAUGAGGAGAUUGCCAAACAUGAGGAUCACCCAUGUAGUUGGAGU | 83.5 nM | 14.8 nM | – | –
AAAGUUGGUAGGCCCUCGGCACAUGAGGAUCACCCAUGUAAGGAGGAUAUGCCCGGUACCCGCUGGCAGAAGGCCUUAUAAGAA | – | – | 12.2 nM | 110 nM
AAAUAAAGCAGUGUGGUAAGAUCACAUGAGGAUCACCCAUGUAAGGAUAUGACGAGCAAAGCUCGUCAGAAGGUACGUCACUGC | – | – | 34 nM | 133 nM
AAAUAAAGUACCUUGAUAUCCUCACAUGAGGAUCACCCAUGUCAGGAUAUUUGUCCUAAAAGGACAGAGAAGGGACAAGGUAUA | – | – | 5.82 nM | 6.19 nM
AAAUAAGUUGCAGGAUAUUAUUUUUGAUAAAUAUAAGAAGGGCAACAAACCUCACAUGAGGAUCACCCAUGUACCCAUGUAUCU | – | – | 65.5 nM | 30 nM
AAAUAGGAAGGAUAUACGGCGGGAUACUGGUUCCACGUGUUACAUGAGGAUCACCCAUGUAGAAGGUCUGGUUA | – | – | 24.7 nM | 55.4 nM
AAAUCCGAAGGAUAUACAUCAAAAGCAAACUGACCCUCACGACAUGAGGAUCACCCAUGUAGAAGGUUGGAAAU | – | – | 20.3 nM | 18.1 nM
AAAUCCUACGAAGGAUAUACAAACAUGAGGAUCACCCAUGUGUGUUUCGUGUAACUGGAAUUCGGGUAGAAGGUCGUAGACAUA | – | – | 33.2 nM | 20.8 nM
AAAUCGGUAGGAUAUACGAUUUGGUACUAGACCGAGGAACCACAUGAGGAUCACCCAUGUAGAAGGACCAGAUA | – | – | 20.7 nM | 13.9 nM
AAAUCUUACGAAGGAUAUACAAACAUGAGGAUCACCCAUGUGUGUUUCGUGUUACUGAAAUUCGGGUAGAAGGUCGUAGACAUA | – | – | 27.7 nM | 19.2 nM
AAAUGAUAGUCAGGAUAUAAGUUGGAGCCUCGGUCGCACAUGAGGAUCACCCAUGUGUCUUGGAUUUAGAAGGGACAGAUGGGC | 682 nM | 648 nM | – | –
AAAUGCCUGUCGAUGCUCGACAUGAGGAUCACCCAUGUAUAGCAGGAUAUGCAGAACUGACUCGUGCAGAAGGGCUAUACCUAA | – | – | 38.2 nM | 315 nM

From the EternaBench riboswitch data
